Experimental findings from ChEMBL document CHEMBL1126896, “Preparation and anti-HIV activity of O-acylated heparin and dermatan sulfate derivatives with low anticoagulant effect” (J Med Chem, 1993) are described below.

In test [1] the test system is MT4. Description: Effective concentration to achieve 50% protection of MT-4 cells against the cytopathic effect of HIV-2. Type of test: functional, cell-based. Background: Damage to the host cells serves as the signal in cytopathic effect assays.
The subject of test [2] is MT4. Description: Selectivity index for CC50 (cytotoxic concentration based on reduction of viability of mock-infected MT-4 cells) to that of EC50 against HIV-2. It is filed as functional. A digest of the protocol: (§1)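 MT-4 cells at 3 × 10^5 cells/mL were infected with HIV-1 IIIB or HIV-2 ROD at 100 CCID50/mL, or mock-infected, alongside serial compound dilutions. Viability was read by MTT after 5 days at 37 °C. CC50 comes from mock-infected cells and EC50 from protection against cytopathicity. Index = CC50/EC50.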

The test system of test [3] is HuT78. Description: Giant-cell formation between persistently HIV-1 infected HUT-78 cells and uninfected MOLT-4 cells. Type of test: functional, cell-based. Put shortly: (§2)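 MOLT-4 cells were co-cultured with an equal number of HUT-78 cells persistently infected with HIV-1 IIIB or HIV-2 ROD, with varying compound concentrations. Syncytia were counted by flow cytofluorography after 24 h. EC50 is the concentration giving 50% protection against giant-cell formation.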

In test [4] the test system is MT4. Description: Selectivity index for CC50 (cytotoxic concentration based on the reduction of the viability of mock-infected MT-4 cells) to that of EC50 against HIV-1. Type of test: functional. Put shortly: as §1
In test [5] the test system is MT4. Description: Effective concentration to achieve 50% protection of MT-4 cells against the cytopathic effect of HIV-1. Type of test: functional, cell-based.
Test [6] has as its system HuT78. Description: Giant-cell formation between persistently HIV-2 infected HUT-78 cells and uninfected MOLT-4 cells. Type of test: functional, cell-based. A digest of the protocol: as §2
Test [7] in a line: In vitro anticoagulant activity determined by clotting test of activated partial thromboplastin time (APTT) on a pool of human plasma. Type of test: functional. Put shortly: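 Activated partial thromboplastin time clotting test on pooled human plasma, run on an automatic coagulometer. Activities were calculated according to the European Pharmacopoeia.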
Where [8] appears, read: Homo sapiens, MT4, read-out: EC50.
[9] abbreviates: Homo sapiens, HuT78, read-out: EC50.

Some results are limits rather than exact numbers.

As a reminder, the EC50 is the concentration giving half of the maximal effect. As to `O=C(/C=C(\CO)OC1OC(COS(=O)(=O)[O-])C(OC2OC(C(=O)OCc3ccccc3)C(OC3OC(COS(=O)(=O)[O-])C(OC4OC(C(=O)OCc5ccccc5)C(OC5OC(COS(=O)(=O)[O-])C(O)C(O)C5NS(=O)(=O)[O-])C(O)C4OS(=O)(=O)[O-])C(O)C3NS(=O)(=O)[O-])C(O)C2OS(=O)(=O)[O-])C(O)C1NS(=O)(=O)[O-])OCc1ccccc1.[Na+].[Na+].[Na+].[Na+].[Na+].[Na+].[Na+].[Na+]` (stereo unspecified), the EC50 in the test with MT4 [1] (setting [8]) came to 0.4 µg/mL; in the test with HuT78 [3] (setting [9]) it was 1 µg/mL; in the test with MT4 [5] (setting [8]), 0.33 µg/mL; in the test on HuT78 [6] (setting [9]), 2 µg/mL. The Selectivity index is listed as >1250 in the test with MT4 [2] and >1515 with MT4 [4]. In test [7], the APTT worked out at 4 IU mg-1.
Take `CCCCCC(=O)OC/C(=C\C(=O)[O-])OC1OC(COS(=O)(=O)[O-])C(OC2OC(C(=O)[O-])C(OC3OC(COS(=O)(=O)[O-])C(OC4OC(C(=O)[O-])C(OC5OC(CS(=O)(=O)[O-])C(O)C(OC(=O)CCCCC)C5NS(=O)(=O)[O-])C(OC(=O)CCCCC)C4OS(=O)(=O)[O-])C(OC(=O)CCCCC)C3NS(=O)(=O)[O-])C(OC(=O)CCCCC)C2OS(=O)(=O)[O-])C(OC(=O)CCCCC)C1NS(=O)(=O)[O-].[Na+].[Na+].[Na+].[Na+].[Na+].[Na+].[Na+].[Na+].[Na+].[Na+].[Na+]` (stereo in doubt; 3f): the concentration for a half-maximal effect (EC50) is 1 µg/mL in the test with MT4 [1] (mt4), 7 µg/mL with HuT78 [3] (hut78), 0.2 µg/mL with MT4 [5] (mt4) and 100 µg/mL with HuT78 [6] (hut78). Further, the Selectivity index is reported as >500 in the test on MT4 [2] and >2500 in the test with MT4 [4]. The APTT in test [7] is on record as 4 IU mg-1.
As to `CCCCCC(=O)OC/C(=C\C(=O)[O-])OC1OC(COS(=O)(=O)[O-])C(OC2OC(C(=O)[O-])C(OC3OC(COS(=O)(=O)[O-])C(OC4OC(C(=O)[O-])C(OC5OC(CS(=O)(=O)[O-])C(O)C(OC(=O)CCCCC)C5NS(=O)(=O)[O-])C(OC(=O)CCCCC)C4OS(=O)(=O)[O-])C(OC(=O)CCCCC)C3NS(=O)(=O)[O-])C(OC(=O)CCCCC)C2OS(=O)(=O)[O-])C(OC(=O)CCCCC)C1NS(=O)(=O)[O-].[Na+].[Na+].[Na+].[Na+].[Na+].[Na+].[Na+].[Na+].[Na+].[Na+].[Na+]` (stereo in doubt; 3g), the EC50 amounted to 0.8 µg/mL in the test on MT4 [1] (mt4), 6 µg/mL in the test with HuT78 [3] (hut78) and 75 µg/mL in the test with HuT78 [6] (hut78). Further, in the test on MT4 [2], the Selectivity index is given as >650.
Take `CCCCCC(=O)OC/C(=C\C(=O)[O-])OC1OC(COS(=O)(=O)[O-])C(OC2OC(C(=O)[O-])C(OC3OC(COS(=O)(=O)[O-])C(OC4OC(C(=O)[O-])C(OC5OC(CS(=O)(=O)[O-])C(O)C(OC(=O)CCCCC)C5NS(=O)(=O)[O-])C(OC(=O)CCCCC)C4OS(=O)(=O)[O-])C(OC(=O)CCCCC)C3NS(=O)(=O)[O-])C(OC(=O)CCCCC)C2OS(=O)(=O)[O-])C(OC(=O)CCCCC)C1NS(=O)(=O)[O-].[Na+].[Na+].[Na+].[Na+].[Na+].[Na+].[Na+].[Na+].[Na+].[Na+].[Na+]` (stereo in doubt; 3j): the figures for the concentration giving a half-maximal response (EC50) with HuT78 [3] (hut78), in the test on MT4 [5] (mt4) and in the test on HuT78 [6] (hut78) were 2 µg/mL, 0.4 µg/mL and 10 µg/mL, respectively. The Selectivity index in the test on MT4 [4] is >1250.
Regarding `CCCCCC(=O)OC/C(=C\C(=O)[O-])OC1OC(COS(=O)(=O)[O-])C(OC2OC(C(=O)[O-])C(OC3OC(COS(=O)(=O)[O-])C(OC4OC(C(=O)[O-])C(OC5OC(CS(=O)(=O)[O-])C(O)C(OC(=O)CCCCC)C5NS(=O)(=O)[O-])C(OC(=O)CCCCC)C4OS(=O)(=O)[O-])C(OC(=O)CCCCC)C3NS(=O)(=O)[O-])C(OC(=O)CCCCC)C2OS(=O)(=O)[O-])C(OC(=O)CCCCC)C1NS(=O)(=O)[O-].[Na+].[Na+].[Na+].[Na+].[Na+].[Na+].[Na+].[Na+].[Na+].[Na+].[Na+]` (stereo in doubt; 3i), the figures for the EC50 in the test with MT4 [1] (mt4) and in the test with HuT78 [6] (hut78) were 0.3 µg/mL and 13 µg/mL, respectively. The results for the Selectivity index with MT4 [2] and in the test on MT4 [4] were >1666 and >2600, respectively.
